How the values were obtained:
[1] = melting temperature; fluorescence melt of hairpins on a sequencing array, two-state fit, raised by 9.35 °C to match UV melts; settings: sodium 0.088 M
Outline: (§1)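 On a sequenced MiSeq flow cell, library hairpins with annealed Cy3 and quencher oligos were imaged for Cy3 fluorescence in 2.5 °C steps up to 60 °C, in 50 mM Na-HEPES pH 8.0, 25 mM NaCl. Normalisation used pre-quench Cy3 and control constructs. Bootstrapped two-state fits gave melting temperature and folding enthalpy, combined by inverse variance across four replicates and with fitted temperatures raised by 9.35 °C to match UV melts.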

[2] = folding enthalpy; higher = less favourable; fluorescence melt of hairpins on a sequencing array, two-state fit; settings: sodium 0.088 M
Outline: as §1

Sequence | Tm [1] | folding enthalpy [2]
GTCAAGGAAACTTGAC ((((((....)))))) | 53.5 °C | -29.6 kcal/mol
GTCAAGGCGAAAGCCGAC (((..(((....)))))) | 48.1 °C | -10.2 kcal/mol
GTCAAGGGAAACCTTGAC (((((((....))))))) | 58 °C | -47.2 kcal/mol
GTCAAGGGAAACCTTGGC (.(((((....))))).) | 49.4 °C | -33.1 kcal/mol
GTCAATGCGAAAGCAGAC (((..(((....)))))) | 39.1 °C | -16.3 kcal/mol
GTCAATGGAAACACTGAC ((((.((....)).)))) | 34.5 °C | -22.1 kcal/mol
GTCAATGGAAACATCGAC (((.(((....))).))) | 33.3 °C | -33.1 kcal/mol
GTCACACGAAAGTGGAC (((.(((....)))))) | 48.6 °C | -18.7 kcal/mol
GTCACAGGAAACTACGAC (((..((....))..))) | 28.4 °C | -21.8 kcal/mol
GTCACCCGAAAGGGAGAC (((.(((....))).))) | 57.2 °C | -33.6 kcal/mol
GTCACCGAAAGGTACGAC ((((((....)))..))) | 41.2 °C | -18 kcal/mol
GTCACCGAAAGGTATGAC ((((((....)))..))) | 40.1 °C | -20.2 kcal/mol
GTCACCGAAAGGTCCGAC ((((((....)))..))) | 31.1 °C | -11.2 kcal/mol
GTCACCGAAAGGTCTGAC ((((((....)))..))) | 33.7 °C | -15.2 kcal/mol
GTCACCGAAAGGTGGAC ((((((....))).))) | 54.2 °C | -14.1 kcal/mol
GTCACCGAAAGGTGGGAC ((((((....)))..))) | 39 °C | -9.56 kcal/mol
GTCACCGAAAGGTGTGAC ((((((....)))..))) | 42.4 °C | -11.6 kcal/mol
GTCACCGAAAGGTTTGAC ((((((....)))..))) | 37.4 °C | -15.6 kcal/mol
GTCACCGGAAACAGTGAC (((((.(....).))))) | 44.9 °C | -32.4 kcal/mol

Sequence | Tm [1] | folding enthalpy [2]
GTCACGCGAAAGCGAGAC (((.(((....))).))) | 60.1 °C | -17.5 kcal/mol
GTCACGGGAAACCATGAC ((((.((....)).)))) | 41.7 °C | -29.9 kcal/mol
GTCACGGGAAACCGTGAC (((((((....))))))) | 68.9 °C | -35.5 kcal/mol
GTCACGGGAAACCGTGGC (.(((((....))))).) | 62.7 °C | -19 kcal/mol
GTCACGGGAAACTGTGAC (((((.(....).))))) | 54.6 °C | -40.1 kcal/mol
GTCACTACGAAAGTAGAC (((..(((....)))))) | 28.3 °C | -10.2 kcal/mol
GTCACTGGAAACAGTGAC (((((((....))))))) | 63 °C | -46.7 kcal/mol
GTCAGACGAAAGTCGAC (((.(((....)))))) | 51.9 °C | -31.5 kcal/mol
GTCAGACGAAAGTCGGAC (((.(((....))).))) | 63.1 °C | -35.5 kcal/mol
GTCAGAGGAAACTCTGGC (.(((((....))))).) | 50.3 °C | -30.4 kcal/mol
GTCAGAGGAAACTTTGAC ((((.((....)).)))) | 37.8 °C | -32.4 kcal/mol
GTCAGCCGAAAGGCAGAC (((.(((....))).))) | 61.9 °C | -24.4 kcal/mol
GTCAGCGAAAGCTAAGAC ((((((....)))..))) | 41.5 °C | -16.7 kcal/mol
GTCAGCGAAAGCTATGAC ((((((....)))..))) | 44.2 °C | -20.6 kcal/mol
GTCAGCGAAAGCTCAGAC ((((((....)))..))) | 34.5 °C | -15.8 kcal/mol
GTCAGCGGAAACACTGAC (((((.(....).))))) | 47.2 °C | -40.7 kcal/mol
GTCAGCGGAAACGCTAAC ((.((((....)))).)) | 37.4 °C | -15.2 kcal/mol
GTCAGCGGAAACGTTGAC ((((.((....)).)))) | 52.9 °C | -43.5 kcal/mol

From the array DNA melting data of Ke et al. (doi:10.1101/2024.01.08.574731)
